Reference: the EternaBench riboswitch data

Key:
[1] = tested on: MS2 coat protein; experiment: apparent Kd, MS2 coat protein; higher = weaker binding; RNA-MaP array; theophylline 2 mM where present
Outline: (§1)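 In 100 mM Tris-HCl pH 7.5, 80 mM KCl, 4 mM MgCl2, BSA, DTT, yeast tRNA and Tween-20, SNAP-549-labelled MS2 coat protein was titrated from 0.7 or 1.5 nM, doubling to 3 µM, over designs transcribed by stalled E. coli RNA polymerase on Illumina sequencing-chip clusters. This was done first without ligand, then with ligand held constant. After green signal was normalised to red-channel RNA signal and control-cluster median Fmax, the apparent Kd was taken as the median of filtered per-cluster binding-curve fits.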

[2] = tested on: MS2 coat protein; experiment: apparent Kd, MS2 coat protein; higher = weaker binding; RNA-MaP array; tryptophan 2.4 mM where present
Outline: as §1

[3] = designed as: OFF switch for theophylline, no ligand
[4] = ligand present: theophylline, designed as: OFF switch for theophylline
[5] = designed as: ON switch for theophylline, no ligand
[6] = ligand present: theophylline, designed as: ON switch for theophylline
[7] = designed as: OFF switch for tryptophan, no ligand
[8] = ligand present: tryptophan, designed as: OFF switch for tryptophan
[9] = designed as: ON switch for tryptophan, no ligand
[10] = ligand present: tryptophan, designed as: ON switch for tryptophan

AGACAUGAGGAUCACCCAUGUAGUACGGAUACCAGAUCCAGAUGUAUCCCUUGGCAGCUGUGGUACAGCGUUACAUCGCUCCUAG
apparent Kd [1, 3]: 15.1 nM | apparent Kd [1, 4]: 19.4 nM

AUGUCGUUGAAUAUAGCGGCUUGGAGUGAUACCAGUAUGAUCCAAUACCCUUGGCAGCAUAACAUGAGGAUCACCCAUGUUCCAG
apparent Kd [1, 5]: 21.3 nM | apparent Kd [1, 6]: 31.6 nM

CGGUUUGUGAUGGAUACCAGCAGAGAAAAUGUUUAUCCUGACAUGAGGAUCACCCAUGUGUGCCCUUGGCAGCUGUUGUGGGCUG
apparent Kd [1, 3]: 56.2 nM | apparent Kd [1, 4]: 75.3 nM

AUUCCAUUGGUGCAGUUGUUAAAUGGCGAUACCAGCGUGGAAACACGCCCUUGGCAGCGCCAAAACAUGAGGAUCACCCAUGUUA
apparent Kd [1, 3]: 61 nM | apparent Kd [1, 4]: 120 nM

CCUAUGACAUGAGGAUCACCCAUGUUGGAUACCAGCGCAUGAGGACGCCCUUGGCAGCCAAUGAACAUGAGGAUACAUGAGGAUC
apparent Kd [1, 5]: 44.5 nM | apparent Kd [1, 6]: 185 nM

AAACAUGAGGAUCACCCAUGUUCAAUAGAUACCAGUGAUACGGUGCACCCUUGGCAGCUGUUGCUGAGUGAUGGUUCCCUCGGUA
apparent Kd [1, 5]: 29 nM | apparent Kd [1, 6]: 37.3 nM

UUACAUGAGGAUCACCCAUGUCAUAAUGAUACCAGAUAGUUGAUGAUCCCUUGGCAGCAUAGUACCUAGACAUGUGAGUCAUAGG
apparent Kd [1, 5]: 113 nM | apparent Kd [1, 6]: 132 nM

AGCAGUACAACAGAUACCAGACUUUUCAUGCCUUUAAUUACAUGAGGAUCACCCAUGUUUGUCCCUUGGCAGCUGUUGUACUGCA
apparent Kd [1, 3]: 41.9 nM | apparent Kd [1, 4]: 111 nM

CUAGGAAACUAGUAAGGGUGGUAUAGAGAUACCAGUACAGAAAUGUACCCUUGGCAGCUCACUGCAACAUGAGGAUCACCCAUGU
apparent Kd [1, 3]: 32.3 nM | apparent Kd [1, 4]: 102 nM

UAUAAAAUAACAGAUACCAGCGUGUUAUAAAACAUGAGGAUCACCCAUGUAGUGAUCAAGCGCCCUUGGCAGCUGGUAUUUUAUA
apparent Kd [1, 5]: 101 nM | apparent Kd [1, 6]: 126 nM

AGACAUGAGGAUCACCCAUGUAGCACGGAUACCAGAUCCAGAUGUAUCCCUUGGCAGCUGUGGUACAGCGUUGCAACGCUCCUAG
apparent Kd [1, 3]: 20.7 nM | apparent Kd [1, 4]: 28.1 nM

UUUUAAGGGAUCGGUGCUGGUAGCAGAGAUACCAGAGUAAUGAUACUCCCUUGGCAGCUCAGUACAUGAGGAUCACCCAUGUUUU
apparent Kd [1, 3]: 17.4 nM | apparent Kd [1, 4]: 25.9 nM

AAUUGGGUUGGUGAGGUGGUUGGAGGCGAUACCAGCGUGGAAACACGCCCUUGGCAGCGCCAGGACAUGAGGAUCACCCAUGUUC
apparent Kd [1, 3]: 22.7 nM | apparent Kd [1, 4]: 35.2 nM

AAAUAAAUCACAUGAGGAUCACCCAUGGAUACCAGGCCUGGAAACAGCCCUUGGCAGCCACAUGAGGAUCACCCAUGUGCUAAAU
apparent Kd [1, 3]: 190 nM | apparent Kd [1, 4]: 198 nM

UCUUUCUAUGUAGAUACCAGCAUGUUAUAUUUCUAAUGACAUGAGGAUCACCCAUGUAAAUGCCCUUGGCAGCUGCGUUUUCUUU
apparent Kd [1, 5]: 16.9 nM | apparent Kd [1, 6]: 13.2 nM

ACAUGAAGAACAGCGGUGGGCGCGCUCGAUACCAGUACUUUGAUUUACCCUUGGCAGCGACAUGAGGAUCACCCAUGUGAGAUGA
apparent Kd [1, 3]: 18 nM | apparent Kd [1, 4]: 27.6 nM

CGAGUUCGCUGAUGGGCUACGUCAGGUGAUACCAGCCACUCCCGCGGCCCUUGGCAGCACAUGAGGAUCACCCAUGUAGAGCUUG
apparent Kd [1, 3]: 13.6 nM | apparent Kd [1, 4]: 238 nM

ACAUGAGGAUCACCCAUGUGCCGAGUUGAUACCAGACCCGCACUAGUCCCUUGGCAGCAACUACGUGUGGGACACCCAUGUUAAG
apparent Kd [1, 3]: 54.4 nM | apparent Kd [1, 4]: 71.3 nM

UGCAUCAUAAUCAUGUUGGUGCUAGGUGAUACCAGCAUCGAAAGAUGCCCUUGGCAGCACCAACAUGAGGAUCACCCAUGUAAUA
apparent Kd [1, 5]: 114 nM | apparent Kd [1, 6]: 337 nM

CGAAUACUGAGUGAUACCAGUGAAAGAUAACUGUAUACACAUGAGGAUCACCCAUGUACACACCCUUGGCAGCACACUAGAUCGA
apparent Kd [1, 5]: 33.3 nM | apparent Kd [1, 6]: 17.4 nM

UGUUUUGUGAUGGAUACCAGCAGAGAAAACGUUUAUCCUAACAUGAGGAUCACCCAUGUAUGCCCUUGGCAGCUGUUGUGGGAUA
apparent Kd [1, 3]: 29.7 nM | apparent Kd [1, 4]: 34.1 nM

ACGCUGAUUGAUUACAAUCAGCGAAAAGAUACCAGUGGGUAAUCCCACCCUUGGCAGCUUAAACAUGAGGAUCACCCAUGUGGUA
apparent Kd [1, 5]: 74.5 nM | apparent Kd [1, 6]: 123 nM

ACCUACACGGAAACGUGUAGAAGUAAUGAUACCAGCAUGGAAACAUGCCCUUGGCAGCGUUACAUGAGGAUCACCCAUGUAUGUU
apparent Kd [1, 3]: 14.8 nM | apparent Kd [1, 4]: 32.4 nM

AAUAUAAGUGUAAUUUUAUGUAUCUCUGAUACCAGACCCUCAUGUGUCCCUUGGCAGCAGUAACAUGAGGAUCACCCAUGUAAAA
apparent Kd [1, 5]: 65.4 nM | apparent Kd [1, 6]: 310 nM

AGCAUCUAGUCGGCCGCCACUCUUAUUACAUGAGGAUCACCCAUGUUUAAUUCAUGGUUAUAUUUGAGGACCGGGACAUUUGCAU
apparent Kd [2, 7]: 61.7 nM | apparent Kd [2, 8]: 55.8 nM

AUUUAUUAGACGGCCGCCACUUGAAAGCGACCUCAUAAAUGGGAACAUGAGGAUCACCCAUGUAAGAGGACCGGGUCUAGUAGAU
apparent Kd [2, 9]: 104 nM | apparent Kd [2, 10]: 300 nM

CUCCCGUGGUCGGCCGCCACUGGAGGCCUCGCGCGACAUGAGGAUCACCCAUGUUGGCCCGGCUUCAGGACCGGGAUCGCGUGAG
apparent Kd [2, 9]: 12.4 nM | apparent Kd [2, 10]: 11.4 nM

GUAGCGACGACGGCCGCCACUCACACGAGAGGGUAGACCAACCUUCACAUGAGGAUCACCCAUGUGAGGACCGGGUUGUCGGUAC
apparent Kd [2, 7]: 24 nM | apparent Kd [2, 8]: 171 nM

ACAUGAGGAUCACCCAUGUGUGUAAGUCCUCGAGGACCGGUACGGCCGCCACUCGAUUGAGUGUAAGUUGAAUGUAACAUUCAAC
apparent Kd [2, 9]: 16.7 nM | apparent Kd [2, 10]: 13.8 nM

GGCCAUGGAAACAUGGCGGCGGCAUAUGCGCGAGGACCGGUACGGCCGCCACUCGGGCAACAUGAGGAUCACCCAUGUUCCUCAU
apparent Kd [2, 7]: 211 nM | apparent Kd [2, 8]: 454 nM

GAGUAGAGGACGGCCGCCACUGAACAUGAGGAUCACCCAUGUCGUGAUCCGUUACCUAGGGUAGAUAGGACCGGGUCAUGUACUC
apparent Kd [2, 7]: 42.6 nM | apparent Kd [2, 8]: 42.5 nM

AAUAGUCCUCGACAUGAGGAUCACCCAUGUCGAGGACCGGUACGGCCGCCACUCGACAUGAGGAUCACCCAUGUUGAGUGAUAAA
apparent Kd [2, 7]: 8.34 nM | apparent Kd [2, 8]: 7.72 nM

GCCGCUGCCGCGGUGUGUGUGGGUGGGUGACGAGGACCGGUACGGCCGCCACUCGCGAUCGCACAUGAGGAUCACCCAUGUGUAA
apparent Kd [2, 7]: 15 nM | apparent Kd [2, 8]: 21.8 nM

AGAUUCGACACGGCCGCCACUUGUGGUGGAUUAUCCUAUGUAAGACAUGAGGAUCACCCAUGUACAAGGACCGGGUGUUGAGUCU
apparent Kd [2, 7]: 308 nM | apparent Kd [2, 8]: 93.1 nM

AAUGUAUGGCACAUGAGGAUCACCCAUGUGCGAGGACCGGUACGGCCGCCACUCGGUCCUGGGAUCUUACAACUAUACAUUAAUG
apparent Kd [2, 7]: 13.2 nM | apparent Kd [2, 8]: 27 nM

UAUCGUCAGACGGCCGCCACUAGAACAUGAGGAUCACCCAUGUAGGCGGCCGAUUCCUCAUUAACUAGGACCGGGUCUGACGAAU
apparent Kd [2, 7]: 8.13 nM | apparent Kd [2, 8]: 9.67 nM

UAUAUAUAUCACGAACUGUGGUGUAUGUCUCGAGGACCGGUACGGCCGCCACUCGCGCGGCCUCACAUGAGGAUCACCCAUGUUG
apparent Kd [2, 7]: 44.6 nM | apparent Kd [2, 8]: 46 nM

AUCAUAAUAGACUCGUUAGAUUAUAUGGAACGAGGACCGGUACGGCCGCCACUCGUGAUGUACAUGAGGAUCACCCAUGUUAGCU
apparent Kd [2, 9]: 14.7 nM | apparent Kd [2, 10]: 15.2 nM

AUAUAUACAUGAGGAUCACCCAUGUUAUUUCGAGGACCGGUACGGCCGCCACUCGAUAGAGUAGAAGUAACAUUUGUUAGAUGAU
apparent Kd [2, 9]: 21.6 nM | apparent Kd [2, 10]: 13.2 nM

CAAUGCAGGUCGGCCGCCACUACACACAUGAGGAUCACCCAUGUAGUUACUGGGUGAAGUGGCAGUAGGACCGGGACCUGCAUAA
apparent Kd [2, 9]: 373 nM | apparent Kd [2, 10]: 265 nM

CUUGGCUGUGCGGCCGCCACUGGCUCAUCCUGCAUUACAUGAGGAUCACCCAUGUUGCGGCCUCCCAGGACCGGGCAUAGCCUGA
apparent Kd [2, 9]: 253 nM | apparent Kd [2, 10]: 139 nM

UAUCGUCAGACGGCCGCCACUAGAACAUGAGGAUCACCCAUGUAAGUGGCUGGUUCAUGGGUGUCUAGGACCGGGUCUGACGAAU
apparent Kd [2, 7]: 17.2 nM | apparent Kd [2, 8]: 37.2 nM

UACCCAUGAGUUGGAAAAGCUCAUGGGUAUCGAGGACCGGUACGGCCGCCACUCGGCUGUACAUGAGGAUCACCCAUGUCAGGGU
apparent Kd [2, 9]: 432 nM | apparent Kd [2, 10]: 585 nM

CGAGUAAGAACAAUCGAAUAACGGUUUUCGCGAGGACCGGUACGGCCGCCACUCGUGUGAAAUAACACAUGAGGAUCACCCAUGU
apparent Kd [2, 9]: 23.1 nM | apparent Kd [2, 10]: 20 nM

AGUGUCGGAGCGGCCGCCACUAGCACAUCUGGUCGCCAUGGCAACAUGAGGAUCACCCAUGUUGCUAGGACCGGGCUCAAUAUUU
apparent Kd [2, 7]: 9.38 nM | apparent Kd [2, 8]: 10.7 nM

AGGUGACAUGAGGAUCACCCAUGUGGCUUACGAGGACCGGUACGGCCGCCACUCGGUGUGACCUCCGCAUUCACAUAAUAAUCUU
apparent Kd [2, 9]: 53.9 nM | apparent Kd [2, 10]: 45.3 nM

AGCAACAAGUCGGCCGCCACUCUUUUAACAUGAGGAUCACCCAUGUUUAUAUCAUGGUUUUAAUAGAGGACCGGGACAGUUGCAU
apparent Kd [2, 7]: 35.1 nM | apparent Kd [2, 8]: 41.8 nM

AUUACAUGAGCAUCAGCACAUGAGGAUCACCGAGGACCGGUACGGCCGCCACUCGACACAUGAGGAUCACCCAUGUGUUGUUGUU
apparent Kd [2, 7]: 286 nM | apparent Kd [2, 8]: 244 nM

GGACUCGUCACGGCCGCCACUGCGGUGGUGUGACAUGAGGAUCACCCAUGUUGUCAUGCGGCCCUUAGGACCGGGUGUCGCGUCC
apparent Kd [2, 7]: 63.1 nM | apparent Kd [2, 8]: 67.1 nM

CAAUAUAUAGCGGCCGCCACUUACUCAUGAGGUAACAACAUGAGGAUCACCCAUGUUUGAGGAUCAAGGACCGGGCUAUAUAUUG
apparent Kd [2, 9]: 27.1 nM | apparent Kd [2, 10]: 19.9 nM

ACAUGAGGAUCACCCAUGUACAUCACCCGACGAGGACCGGUACGGCCGCCACUCGGGUAUAUAUUUACAUCGGGUGAUUUUACGU
apparent Kd [2, 9]: 16.7 nM | apparent Kd [2, 10]: 18 nM

CCUAUGCAGUCGGCCGCCACUGAUAAAAUUAUUUUUACCUCAGAAACAUGAGGAUCACCCAUGUACAGGACCGGGACUGUAUAGG
apparent Kd [2, 7]: 18.1 nM | apparent Kd [2, 8]: 38.5 nM
